# Results from different studies.
Structure (SMILES),system,setting,Tmax [min]
CC=Cc1ccc(O)c(OC)c1,"mouse, plasma","intranasal, 100 mg/kg",5
CC(C)(C)c1ccc(O)c(CN(Cc2cc(C(C)(C)C)ccc2O)C2CCC(NC(N)=O)CC2)c1 (centres unmarked),"male C57BL/6 mouse, plasma","intraperitoneal, 25 mg/kg, single dose",15
CNC(=O)[C@H](Cc1c[nH]cn1)NC(=O)CN(CCCc1ccccc1)CC(=O)OC,"male C57BL/6 mouse, plasma","intraperitoneal, 30 mg/kg",10
CNCCN(C)c1cc(C#N)cc(CCc2cc(C)cc(N)n2)c1,"male BALB/c mouse, plasma","oral, 10 mg/kg",15
Cc1ccc(NC(=O)c2ccc(CN3CCN(C)CC3)cc2)cc1Nc1nccc(-c2cncc(-c3oncc3C)c2)n1,"male C57BL/6 mouse, plasma","oral, 100 mg/kg/day",240
CCc1cc(OC)c2nccc(N3CCc4c(cc(Cn5ccnc5)cc4-c4cn(C)nc4C(F)(F)F)C3=O)c2c1,"male CD-1 mouse, plasma","oral, 150 mg/kg",30
COc1cc(C(=O)N2CCC(N3CCN(C)CC3)CC2)ccc1Nc1ncc2c(n1)N(C)c1ccccc1C(=O)N2C,"mouse, plasma","oral, 10 mg/kg",60
CC(C)(Nc1nc(-c2ccccn2)nc2ccccc12)c1ccccn1,"female BALB/c mouse, plasma","oral, 50 mg/kg",342
CN1C(=O)c2ccccc2[S@+]([O-])c2ccc(C(=O)NCCc3cccs3)cc21,"male C57BL/6 mouse, brain","intraperitoneal, 30 mg/kg, single dose",15
COc1ccc(C(O)COc2ccc(-c3csc(-c4ccc(OCC(O)c5ccc(OC)c(OC)c5)cc4)n3)cc2)cc1OC (centres unmarked),"C57BL/6 mouse, plasma","oral, 75 mg/kg",60
COc1cc(OC)c2nccc(N3CCc4c(cc(Cn5ccnc5)cc4-c4cn(C)nc4C(F)(F)F)C3=O)c2c1,"male CD-1 mouse, plasma","oral, 50 mg/kg",42
COc1nc(-c2cc(C)c(N[C@@H](C)c3c(F)cc(F)cc3F)nn2)ccc1-n1cnc(C)c1,"male CD-1 mouse, plasma","intravenous, 1 mg/kg, single dose",4.98
O=C(c1cc2cc(F)ccc2[nH]1)c1c[nH]c2c(F)cccc12,"female mouse, plasma","intraperitoneal, 6 mg/kg",~15
C=CC(=O)N1CC2CC(n3nc(-c4ccc(C(=O)Nc5ccccn5)cc4)c4c(N)ncnc43)CC2C1 (centres unmarked),"SCID mouse, plasma","oral, 0.2 mg/kg",15
Cc1cc(Nc2ccc3ccccc3c2)n2ncnc2n1,"male Swiss mouse, plasma","oral, 50 mg/kg, single dose",30
CS(=O)(=O)CCNCc1ccc(-c2ccc3ncnc(Nc4ccc(OCc5cccc(F)c5)c(Cl)c4)c3c2)o1,"nude mouse, plasma","oral, 50 mg/kg, single dose",60
CNC(=O)c1cc(Oc2ccc(NC(=O)Nc3ccc(Cl)c(C(F)(F)F)c3)c(F)c2)ccn1,"male mouse, plasma","oral, 10 mg/kg, single dose",162
